The record followed here is PubChem BioAssay.

The structures appear in SMILES notation. The source made the active and inactive calls.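 Rule for the calls, unless noted: active = viability at or under a set limit in both replicates, limit being median viability minus 3 SD (cut at about 48% in these data, passing the limit was not always enough); inconclusive = at or under the limit in just one replicate; inactive = at or above the limit in both replicates.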

Experiment [1] in a line: Her2 expression decrease, cell viability multiplex – SKBR3 breast tumor cells, AlphaScreen, ATP viability, primary screen (AID 461;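 active = Her2 level under about 52% in both replicate screens, with viability over 70% of control, limit read from the data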;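 for Her2 level: lower value means less Her2 protein in the cells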;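 for viability: percent of carrier control wells set as 100% viability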). The settings on record: SKBR3 Her2 protein level, 18-24 h, measured here: SKBR3 viability, ATP luminescence, at 10 µM. On the technique in general: Bead proximity is the source of the signal in Alpha formats.
Experiment [2] has as its target Receptor tyrosine-protein kinase erbB-2 (Homo sapiens) (UniProt P04626). Described as above. As to conditions: 18-24 h, at 10 µM, stronger effect = lower value.
The nature of experiment [3]: reduced viability of SK-BR-3 breast cancer cells – cell-based, 24 h, human, pilot screen (AID 572;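 active = viability at or below 10% of carrier control in both of two separate runs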;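 note: compound exposure lasted between 18 and 24 h rather than exactly 24 h; 100% = carrier-treated control wells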). The settings on record: SK-BR-3 viability, CellTiter-Glo luminescence, at 10 µM, stronger effect = lower value. In general terms: Cellular ATP, detected with luciferase, serves as a proxy for viable cell number.
The nature of experiment [4]: HUVEC growth inhibition – cell-based, human, primary screen (AID 575;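 active = viability at or below 30% in both replicate assays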;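 note: 100% = median of untreated cell wells with 0.1% DMSO on each plate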). The settings on record: HUVEC proliferation, CellTiter-Glo luminescence, 72 h; at 10 µM; stronger effect = lower value. In outline: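 Test system: primary human umbilical vein endothelial cells. Quantity: 1250 cells/well. Compound: single 10 µM dose, 0.1% DMSO, from 5x medium stock. Timing: 72 h treatment at 37 °C. Detection: ATP-based CellTiter-Glo luminescent read. Benchmarks: vehicle and MePR control wells. Format: 384-well plates coated with collagen.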

Experiment [5] is described as follows: H69AR cell proliferation blockers – human, duplicate replicates, primary screen (AID 580).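 Note: 100% = mean luminescence of untreated wells and 0% = no signal.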 The settings on record: H69AR lung tumor cells viability, ATP luminescence, 72 h; at 10 µM; stronger effect = lower value.
Experiment [6] is described as follows: MRP1 drug-resistance reversers in H69AR cells – cell-based, doxorubicin co-treatment, pilot screen (AID 601;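 active = viability loss from added drug above about 55%, and viability with drug at most 40%, in both replicates, limit read from the data, passing the limit was not always enough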). The settings on record: CellTiter-Glo, 72 h, at 10 µM; for differential viability (reversal): stronger effect = higher value.
Experiment [7] can be described thus: yeast transport mutant growth inhibition pilot in 384-well plates, post-Golgi transport modulator project (AID 636; in the data active = inhibition above about 31%). As to conditions: absorbance 615 nm, about 18 h, stronger effect = higher value.
Experiment [8] can be described thus: growth suppression of yeast trafficking mutant, preliminary HTS, modulators of trafficking downstream of Golgi apparatus project, 1536-format plate, OD 615 nm (AID 637; in the data active = inhibition above about 30%). As to conditions: yeast transport mutant growth, absorbance 615 nm, 18 h; stronger effect = higher value.
[9] abbreviates: H69AR cells + 2 uM doxorubicin, measured here: viability with 2 uM doxorubicin, stronger effect = lower value.
Setting [10] is: H69AR cells, compound alone cytotoxicity.

Receptor tyrosine-protein kinase erbB-2 (Homo sapiens), sequence (P04626 whole entry, looked up): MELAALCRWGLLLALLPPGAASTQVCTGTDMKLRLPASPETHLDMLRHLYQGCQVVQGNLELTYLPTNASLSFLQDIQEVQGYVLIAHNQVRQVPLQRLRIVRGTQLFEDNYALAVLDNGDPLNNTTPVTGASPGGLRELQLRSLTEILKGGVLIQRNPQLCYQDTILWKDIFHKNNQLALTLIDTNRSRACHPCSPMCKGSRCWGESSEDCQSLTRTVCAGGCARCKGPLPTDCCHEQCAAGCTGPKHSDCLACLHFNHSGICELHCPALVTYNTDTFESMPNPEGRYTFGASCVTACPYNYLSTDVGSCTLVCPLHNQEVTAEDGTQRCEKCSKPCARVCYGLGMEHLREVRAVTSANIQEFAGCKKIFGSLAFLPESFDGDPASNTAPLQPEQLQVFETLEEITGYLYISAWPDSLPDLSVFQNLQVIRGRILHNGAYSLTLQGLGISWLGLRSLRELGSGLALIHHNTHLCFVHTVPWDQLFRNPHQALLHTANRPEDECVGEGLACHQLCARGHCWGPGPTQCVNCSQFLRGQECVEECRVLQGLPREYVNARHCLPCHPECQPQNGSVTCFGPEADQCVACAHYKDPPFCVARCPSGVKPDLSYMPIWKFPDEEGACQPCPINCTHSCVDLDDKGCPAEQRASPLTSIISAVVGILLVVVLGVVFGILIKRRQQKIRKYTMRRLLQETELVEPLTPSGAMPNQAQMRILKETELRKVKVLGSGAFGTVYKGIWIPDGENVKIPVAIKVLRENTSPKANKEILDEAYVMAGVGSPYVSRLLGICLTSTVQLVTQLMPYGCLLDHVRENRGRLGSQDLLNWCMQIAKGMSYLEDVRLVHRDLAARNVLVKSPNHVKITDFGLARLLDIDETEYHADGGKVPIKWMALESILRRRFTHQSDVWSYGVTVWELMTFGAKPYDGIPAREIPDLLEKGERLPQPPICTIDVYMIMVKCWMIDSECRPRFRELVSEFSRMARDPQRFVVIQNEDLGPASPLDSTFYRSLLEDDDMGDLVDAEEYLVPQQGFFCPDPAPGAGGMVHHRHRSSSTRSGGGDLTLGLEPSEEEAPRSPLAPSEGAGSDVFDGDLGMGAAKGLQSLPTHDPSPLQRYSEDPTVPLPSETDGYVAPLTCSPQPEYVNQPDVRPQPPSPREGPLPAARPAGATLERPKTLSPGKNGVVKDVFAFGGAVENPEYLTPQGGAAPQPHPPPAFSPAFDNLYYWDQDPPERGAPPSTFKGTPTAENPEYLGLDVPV

For the compound `COc1ccc(OC)c2[nH]c(=O)c(CCNC(=O)CC(C)C)cc12`, the viability in experiment [1] is 111%; in experiment [3], 111% (inactive); in experiment [4], 106% (inactive); in experiment [5], 100% (inactive); in experiment [6] (setting [9]), 95.2%; in experiment [6] (setting [10]), 100%. In addition, the Her2 level in experiment [2] was 104% (inactive). In experiment [6] (H69AR cells + 2 uM doxorubicin), the differential viability (reversal) is 4.93% (inactive). Besides, the inhibition was -8.77% (inactive) in experiment [7] and -4.44% (inactive) in experiment [8].

For the compound `CC(=O)Nc1ccc(NC(=O)c2cc(C)nn2-c2ccccc2)cc1`, the viability in experiment [1] is 84%; in experiment [3] it was 84% (inactive); in experiment [4], 89.5% (inactive); in experiment [5] it was 108% (inactive); in experiment [6] (setting [9]), 95.5%; in experiment [6] (setting [10]) it was 108%. Moreover, in experiment [2], the Her2 level was 116% (inactive). Moreover, the differential viability (reversal) in experiment [6] (H69AR cells + 2 uM doxorubicin) is 12.7% (inactive). Further, the values for the inhibition in experiment [7] and in experiment [8] were 2.53% (inactive) and -7.9% (inactive), respectively.

For `O=C(NCc1ccco1)Nc1ccc2nsnc2c1`, the viability was 104% in experiment [1]; 104% (inactive) in experiment [3]; 51.5% (inactive) in experiment [4]; 22% (active) in experiment [5]; 23.2% in experiment [6] (setting [9]); 22% in experiment [6] (setting [10]). In experiment [2], the Her2 level is 114% (inactive). In experiment [6] (H69AR cells + 2 uM doxorubicin), the differential viability (reversal) was -1.17% (inactive). In addition, the inhibition in experiment [7] was -3.6% (inactive); in experiment [8], -6.45% (inactive).

In the case of `Cc1ccc(CNC(=O)CCCn2c(=O)c3ccccc3n(CC(=O)NCc3ccco3)c2=O)cc1`, the viability was 90.5% in experiment [1]; 90.5% (inactive) in experiment [3]; 104% (inactive) in experiment [4]; 89.6% (inactive) in experiment [5]; 91% in experiment [6] (setting [9]); 89.6% in experiment [6] (setting [10]). Besides, the Her2 level in experiment [2] was 144% (inactive). Moreover, the differential viability (reversal) in experiment [6] (H69AR cells + 2 uM doxorubicin) is -1.43% (inactive). Further, the figures for the inhibition in experiment [7] and in experiment [8] were 2.76% (inactive) and 12.6% (inactive), respectively.

As to `COc1ccc(C2NC(c3ccc(OC)c(OC)c3OC)C(C)C(=O)C2C)c(OC)c1OC` (stereo not given), the viability was 99.5% in experiment [1]; 99.5% (inactive) in experiment [3]; 99.7% (inactive) in experiment [4]; 92.4% (inactive) in experiment [5]; 84.5% in experiment [6] (setting [9]); 92.4% in experiment [6] (setting [10]). Further, the Her2 level in experiment [2] was 88.5% (inactive). Also, the differential viability (reversal) in experiment [6] (H69AR cells + 2 uM doxorubicin) is 7.84% (inactive). Moreover, the inhibition in experiment [7] is -3.42% (inactive); in experiment [8], -2.22% (inactive).

As for `COc1ccc(C(O)Cn2c(=N)n(CCCN(C)C)c3ccccc32)cc1` (stereo not given), the viability in experiment [1] was 78.5%; in experiment [3] it was 78.5% (inactive); in experiment [4], 90.3% (inactive); in experiment [5], 97.5% (inactive); in experiment [6] (setting [9]), 91.1%; in experiment [6] (setting [10]) it was 97.5%. Moreover, the Her2 level in experiment [2] was 102% (inactive). In addition, the differential viability (reversal) in experiment [6] (H69AR cells + 2 uM doxorubicin) is 6.39% (inactive). In addition, the inhibition was -0.26% (inactive) in experiment [7] and -6.51% (inactive) in experiment [8].

As to `O=C(CN1CCN(c2nc(-c3ccccc3)cs2)CC1)Nc1ccc2c(c1)OCO2`, the viability was 90.5% in experiment [1]; 90.5% (inactive) in experiment [3]; 89.9% (inactive) in experiment [4]; 101% (inactive) in experiment [5]; 95.5% in experiment [6] (setting [9]); 101% in experiment [6] (setting [10]). In addition, the Her2 level in experiment [2] was 99% (inactive). In experiment [6] (H69AR cells + 2 uM doxorubicin), the differential viability (reversal) was 5.71% (inactive). In addition, the inhibition in experiment [7] was -3.87% (inactive); in experiment [8], -7.1% (inactive).

Consider `CCOC(=O)N1CCC(NC(=O)CCC(=O)N2CC(C)Oc3ccc(Cl)cc32)CC1` (stereo not given), for which the viability was 104% in experiment [1]; 104% (inactive) in experiment [3]; 94.6% (inactive) in experiment [4]; 92.5% (inactive) in experiment [5]; 85.8% in experiment [6] (setting [9]); 92.5% in experiment [6] (setting [10]). For the same compound, the Her2 level in experiment [2] was 96% (inactive). The differential viability (reversal) in experiment [6] (H69AR cells + 2 uM doxorubicin) is 6.71% (inactive). The results for the inhibition in experiment [7] and in experiment [8] were -5.53% (inactive) and -9.33% (inactive), respectively.

Turning to `Cc1nc2c(c(=O)n1CC1CCCO1)c1nc3ccccc3nc1n2CC(C)C` (stereo not given), the viability was 96.5% in experiment [1]; 96.5% (inactive) in experiment [3]; 104% (inactive) in experiment [4]; 84.2% (inactive) in experiment [5]; 94.1% in experiment [6] (setting [9]); 84.2% in experiment [6] (setting [10]). Besides, the Her2 level in experiment [2] is 89.5% (inactive). For the same compound, in experiment [6] (H69AR cells + 2 uM doxorubicin), the differential viability (reversal) was -9.93% (inactive). Further, the values for the inhibition in experiment [7] and in experiment [8] were 2.63% (inactive) and 0.81% (inactive), respectively.

Turning to `CN(CC(=O)Nc1sccc1C#N)C1CCCCC1`, the viability in experiment [1] was 106%; in experiment [3], 106% (inactive); in experiment [4] it was 89.8% (inactive); in experiment [5], 93.2% (inactive); in experiment [6] (setting [9]), 87.7%; in experiment [6] (setting [10]), 93.2%. The Her2 level in experiment [2] is 104% (inactive). Moreover, the differential viability (reversal) in experiment [6] (H69AR cells + 2 uM doxorubicin) is 5.53% (inactive). In addition, the inhibition in experiment [7] is -6.67% (inactive); in experiment [8], -4.44% (inactive).

With `CCOc1ccccc1Nc1nnc(SCC(=O)N2CCCC2)s1`, the viability in experiment [1] is 104%; in experiment [3] it was 104% (inactive); in experiment [4], 103% (inactive); in experiment [5], 101% (inactive); in experiment [6] (setting [9]), 92.8%; in experiment [6] (setting [10]), 101%. Further, the Her2 level in experiment [2] was 91.5% (inactive). In addition, the differential viability (reversal) in experiment [6] (H69AR cells + 2 uM doxorubicin) was 7.78% (inactive). The inhibition is -3.12% (inactive) in experiment [7] and -0.95% (inactive) in experiment [8].

Take `O=C(C1CCCO1)N1CCN(C(c2ccccc2)c2ccccc2)CC1` (stereo not given): the viability in experiment [1] was 98.5%; in experiment [3], 98.5% (inactive); in experiment [4], 89.1% (inactive); in experiment [5], 96% (inactive); in experiment [6] (setting [9]) it was 89.5%; in experiment [6] (setting [10]) it was 96%. Moreover, in experiment [2], the Her2 level was 94% (inactive). For the same compound, the differential viability (reversal) in experiment [6] (H69AR cells + 2 uM doxorubicin) was 6.47% (inactive). The inhibition in experiment [7] is -0.91% (inactive); in experiment [8], 2.62% (inactive).

As for `Brc1ccc(C2=Nn3c(nnc3-c3ccncc3)SC2)cc1`, the viability in experiment [1] was 94.5%; in experiment [3], 94.5% (inactive); in experiment [4], 82.8% (inactive); in experiment [5], 77.1% (inactive); in experiment [6] (setting [9]), 91.4%; in experiment [6] (setting [10]), 77.1%. The Her2 level in experiment [2] was 79.5% (inactive). Besides, the differential viability (reversal) in experiment [6] (H69AR cells + 2 uM doxorubicin) was -14.3% (inactive). The inhibition in experiment [7] is -2.89% (inactive); in experiment [8] it was -0.36% (inactive).

On to `CCCc1cc(Nc2cccc(OC)c2)n2ncnc2n1`, for which the viability in experiment [1] was 83%; in experiment [3], 83% (inactive); in experiment [4], 94.6% (inactive); in experiment [5], 81.2% (inactive); in experiment [6] (setting [9]) it was 81.8%; in experiment [6] (setting [10]), 81.2%. The Her2 level in experiment [2] was 129% (inactive). In addition, the differential viability (reversal) in experiment [6] (H69AR cells + 2 uM doxorubicin) was -0.635% (inactive). For the same compound, the inhibition is -4.1% (inactive) in experiment [7] and -5% (inactive) in experiment [8].

The viability is a read-out of living cells in per cent, often relative to untreated cells. What is called inhibition is the relative decrease from the control value, in per cent.
